High-throughput results as filed in PubChem BioAssay.
Yeast life ext: compounds extending yeast replicative lifespan, primary screen, S. cerevisiae, OD615 | S. cerevisiae growth with nicotinamide; deaD strain in restrictive glucose medium | inhibition of the nicotinamide effect, % at 10 µM | hit rate 0.68% among 130,000 | AID 775, 2007;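 active = inhibition above a set limit, placed 3 SD over the median of all compounds, cut at about 26% in these data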;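 also: 0% = nicotinamide-treated wells and 100% = cells grown without nicotinamide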
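System: Modified budding yeast, DeaD strain | Buffer or medium: Restrictive glucose medium | Also added: 1.5 mM nicotinamide | Doses: 10 µM single point, 0.25% DMSO | Schedule: 48 h compound exposure at 30 °C, humidified | Detection: Absorbance at 615 nm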
Yeast growth inh: growth inhibitors of yeast BB579 in restrictive medium, primary screen, yeast lifespan-shortening project, S. cerevisiae. OD615, 48 h. inhibition, % at 10 µM. hit rate 0.51% among 140,000. AID 804, 2007;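 active = inhibition above a set limit, 3 SD over the mean compound inhibition, cut at about 44% in these data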
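System: DeaD yeast strain BB579; buffer or medium: CSMM-D dextrose restrictive medium; technique: OD at 615 nm; schedule: 4 h cell preincubation, 48 h compound exposure, 30 °C humidified; doses: single 10 µM dose; controls: amphotericin B 10 µg/mL, positive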
RAM network inh: inhibitors of the yeast RAM network, primary screen, dse1pr::URA3 reporter, 5-FOA selection. inhibition, % at 50 µM. S. cerevisiae dse1pr::URA3 reporter, 5-FOA growth OD615, 2 d; analog-sensitive cbk1-as2 kinase mutant strain. hit rate 1.8% among 190,000. AID 868, 2007;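 active = inhibition above a set limit, 3 SD over mean compound inhibition, cut at about 8.4% in these data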;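 also: 0% = DMSO-only wells with no growth and 100% = 10 µM 1-NA-PP1 full growth; inhibition rescues growth on 5-FOA so higher OD means more RAM inhibition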
Measles CPE: compounds protecting cells from measles virus cytopathic effect, primary screen, measles RdRp inhibitor project, single point, MLSMR library, absorbance; Measles virus-infected cells, CPE protection; protection (pct of control), % at 4 µM; hit rate 1.5% among 140,000; AID 841, 2007; in the data active = protection mostly above about 24%, no sharp cut-off; inactive = mostly below about 26%
Numbers without * were called inactive; . = no result given; + = active, no number. In the library only some 3.6% were active in any assay of this set; here they are far more common.

SMILES	Yeast life ext	Yeast growth inh	RAM network inh	Measles CPE
COC(=O)[C@@]1(Cc2ccccc2)[C@@H]2C(=CC(=O)[C@H]2CC(=O)C(=O)N(C)C)CN1C(=O)c1ccccc1	1	-35	1	82*
O=C1c2cccc3cccc(c23)C(=O)N1CCc1ccccc1	.	.	2	.
CCn1cc([N+](=O)[O-])c(C(=O)N2N=C(c3ccc(Cl)c(Cl)c3)CC2c2ccccc2O)n1 (configuration not stated)	.	.	4	.
C=CCn1c(=O)c(C(=O)NCCNCC)c(O)c2ccccc21	31*	-6	0	8
O=C(COC(=O)C1c2ccccc2Oc2ccccc21)NC1CCS(=O)(=O)C1 (configuration not stated)	-27	-35	3	+
COCCNc1ncnc2c1cnn2-c1ccc(Cl)cc1	-8	-10	0	2
Nn1c(=O)c2ccccc2n2c(SCc3ccccc3)nnc12	-12	-9	3	11
Cc1cccc(NC(=S)NC(NC(=O)c2ccco2)C(Cl)(Cl)Cl)c1 (configuration not stated)	-7	-22	2	8
CCN(CC)P(=O)(Nc1ccccc1Br)c1ccc(N(C)C)cc1NC(=O)c1ccco1 (configuration not stated)	.	.	3	.
Cc1ccc2nc(C)cc(C(=O)OCC(=O)Nc3cccnc3Cl)c2c1	.	.	3	.
Cc1ccc(C)c(/C=C/C(=O)c2ccccc(=O)c2O)c1	-15	99*	1	3
Cc1oc(-c2ccccc2)cc1C(=O)Nc1cccc(/C=C\C(=O)O)c1	.	.	8.5*	.
CC(C)[C@H](NC(=O)Nc1cccc(C(F)(F)F)c1)C(=O)O	17	-19	1	27*
CC1=C(C(=O)Nc2ccccc2)C(c2cccs2)NC(=O)N1 (configuration not stated)	.	.	0	.
Cc1cc(N2CCN(C(=O)c3ccco3)CC2)n2ncc(-c3ccccc3)c2n1	-16	98*	-1	39*
COC(=O)c1ccc(C(=O)OC)c(NC(=O)CSCc2ccccc2Br)c1	-8	-14	11*	14
Cc1cc(OCCCCNC(C)C)cc(C(C)C)c1	5	-2	1	11
CCOC(=O)c1cc2sc(C)cc2n1CCCN1C(=O)c2ccccc2C1=O	-16	-35	11*	19
CC(C)(Nc1ccccc1)C(=O)c1ccccc1	6	8	0	32*
CCN(CC)S(=O)(=O)c1ccc(N=NC2=C(O)CC(C)(C)CC2=O)cc1	3	2	0	27
O=C(NC(=S)Nc1ccc(N2CCOCC2)cc1)c1cncc(Br)c1	-7	-11	0	15
Cc1cc(C)c(NC(=O)CO/N=C2\CCCc3nonc32)c(C)c1	-6	-11	-1	12
N#CCSc1nnc(COc2ccc3ccccc3c2)o1	-13	-38	1	46*
N#Cc1cc2c(nc1SCC1COc3ccccc3O1)CCC2 (configuration not stated)	-11	-44	7	1
COc1cc(S(=O)(=O)N(Cc2ccc(C)cc2)Cc2ccco2)ccc1-n1cnnn1	-5	-47	9.0*	9
SMILES	Yeast life ext	Yeast growth inh	RAM network inh	Measles CPE
CCOc1ccc(C(=O)Nc2ccccc2-c2ccccc2)cc1Cl	0	4	4	4
COc1cc(C(=O)NCC(c2ccco2)N(C)C)cc(OC)c1OC (configuration not stated)	-7	8	0	7
O=C(COc1ccc(Cl)cc1Cl)Nc1ccccc1NS(=O)(=O)c1cccs1	.	.	3	.
O=C(OCCN1C(=O)c2cccc3c(N4CCOCC4)ccc(c23)C1=O)c1cc(Cl)cc(Cl)c1	0	-26	8.5*	9
COC(=O)c1ccccc1NC(=O)Cn1nc2n(C)c3ccccc3n2c(=O)c1=O	8	-4	4	3
O=C(O)CCN1C(=O)/C(=C\c2ccncc2)SC1=S	.	.	0	.
O=S(=O)(NCCCc1ccccc1)c1ccccc1	-4	-42	3	35*
CCCC(=O)Nc1nc(-c2ccc3c(c2)CCN3S(C)(=O)=O)cs1	-10	-34	4	1
CCCCn1c(NC(=O)c2ccccc2Cl)c(C#N)c2nc3ccccc3nc21	-11	-9	4	6
COC(=O)c1sc(NC(=O)c2cccc([N+](=O)[O-])c2)c(C(N)=O)c1C	2	-32	4	17
CN(C)Cc1cc(CN(C)C)c(O)c(CCc2ccccc2)n1	-6	-40	1	5
Cc1cc(NC(=O)Cn2nc(C)c([N+](=O)[O-])c2C)no1	.	.	1	.
CC(C)(Oc1ccc(Cl)cc1)C(=O)NC1=NN(c2ccccc2)C(=O)C1	-11	96*	1	28
